Experiments:
Assay type in all cases: ADME
[1] = (§1) Drug metabolism in Sprague-Dawley rat liver microsomes after 30 mins by LC-ESI-MS analysis; details: Sprague-Dawley, liver microsomes
Method in brief: (§2)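 2'-OH-TCC at 0.2, 0.5, 1, 2, 3, 5, 10 and 50 µM incubated with liver microsomes (alamethicin, MgCl2, saccharolactone, UDPGA; 37 °C), sampled at 5, 10, 15 and 30 min. Samples ≥5 µM diluted 1:9 in ACN; LC-ESI-MS. KM and vmax fitted from rate vs concentration; intrinsic clearance derived from these; mean and SD of three.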

Liver microsome = test: as §1; details: microsomes, 0.5 h; method in brief: as §2
[2] = molecular target: T1, UDP-glucuronosyltransferase 1A7 (Homo sapiens, UniProt Q9HAW7); test: Drug metabolism assessed as human UGT1A7-mediated N'-glucuronide-triclocarban formation expressed in baculovirus infected insect sf9 cells incubated for 5 mins prior to UDPGA addition measured after 5 to 30 mins by LC-UV analysis
T1 sequence (Q9HAW7 whole entry): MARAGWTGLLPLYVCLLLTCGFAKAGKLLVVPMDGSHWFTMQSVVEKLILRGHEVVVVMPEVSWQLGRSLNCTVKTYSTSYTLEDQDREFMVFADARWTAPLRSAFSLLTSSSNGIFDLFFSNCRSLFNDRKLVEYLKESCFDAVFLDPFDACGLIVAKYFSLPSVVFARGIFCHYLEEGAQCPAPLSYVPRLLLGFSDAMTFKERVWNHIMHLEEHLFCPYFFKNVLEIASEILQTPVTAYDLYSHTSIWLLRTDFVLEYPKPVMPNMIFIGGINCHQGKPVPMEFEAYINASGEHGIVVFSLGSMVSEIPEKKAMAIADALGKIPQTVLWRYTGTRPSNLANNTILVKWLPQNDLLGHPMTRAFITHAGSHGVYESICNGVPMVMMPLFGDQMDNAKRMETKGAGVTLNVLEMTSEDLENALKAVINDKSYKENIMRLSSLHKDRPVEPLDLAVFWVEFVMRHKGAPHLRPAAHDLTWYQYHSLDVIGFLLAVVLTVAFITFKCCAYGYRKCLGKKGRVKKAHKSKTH
Method in brief: (§3)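 Microsomes or UGT Supersomes (5 µg protein) were held 15 min on ice with alamethicin in 100 mM potassium phosphate pH 7.4. TCC was added at 10 µM (2% DMSO) with 10 mM MgCl2 and 10 mM saccharolactone, pre-warmed 5 min at 37 °C, then started with UDPGA. Samples at 5, 10, 15 and 30 min were quenched in ACN. Product was read by LC-UV at 265 nm; rate came from regression over time, three incubations.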

[3] = molecular target: T2, UDP-glucuronosyltransferase 1A6 (Homo sapiens, UniProt P19224); test: Drug metabolism assessed as human UGT1A6-mediated N'-glucuronide-triclocarban formation expressed in baculovirus infected insect sf9 cells incubated for 5 mins prior to UDPGA addition measured after 5 to 30 mins by LC-UV analysis; method in brief: as §3
T2 sequence (P19224 whole entry): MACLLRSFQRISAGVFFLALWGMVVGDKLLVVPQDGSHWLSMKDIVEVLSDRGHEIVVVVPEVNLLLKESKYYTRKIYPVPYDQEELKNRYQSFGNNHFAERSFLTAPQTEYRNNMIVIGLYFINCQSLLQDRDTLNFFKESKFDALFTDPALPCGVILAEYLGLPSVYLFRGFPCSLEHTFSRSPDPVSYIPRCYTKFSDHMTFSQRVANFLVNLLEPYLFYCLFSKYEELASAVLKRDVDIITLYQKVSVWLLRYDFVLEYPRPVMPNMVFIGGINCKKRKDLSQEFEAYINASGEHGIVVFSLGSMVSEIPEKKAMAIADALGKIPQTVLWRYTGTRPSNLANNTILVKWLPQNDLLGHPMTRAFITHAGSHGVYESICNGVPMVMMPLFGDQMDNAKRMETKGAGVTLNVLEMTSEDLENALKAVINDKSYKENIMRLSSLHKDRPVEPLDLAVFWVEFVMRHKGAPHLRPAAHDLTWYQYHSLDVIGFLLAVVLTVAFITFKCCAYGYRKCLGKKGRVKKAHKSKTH

[4] = Drug metabolism in human intestine microsomes assessed as N'-glucuronide-triclocarban formation incubated for 5 mins prior to UDPGA addition measured after 5 to 30 mins by LC-UV analysis; method in brief: as §3
[5] = molecular target: T3, UDP-glucuronosyltransferase 1A8 (Homo sapiens, UniProt Q9HAW9); test: Drug metabolism assessed as human UGT1A8-mediated N'-glucuronide-triclocarban formation expressed in baculovirus infected insect sf9 cells incubated for 5 mins prior to UDPGA addition measured after 5 to 30 mins by LC-UV analysis; method in brief: as §3
T3 sequence (Q9HAW9 whole entry): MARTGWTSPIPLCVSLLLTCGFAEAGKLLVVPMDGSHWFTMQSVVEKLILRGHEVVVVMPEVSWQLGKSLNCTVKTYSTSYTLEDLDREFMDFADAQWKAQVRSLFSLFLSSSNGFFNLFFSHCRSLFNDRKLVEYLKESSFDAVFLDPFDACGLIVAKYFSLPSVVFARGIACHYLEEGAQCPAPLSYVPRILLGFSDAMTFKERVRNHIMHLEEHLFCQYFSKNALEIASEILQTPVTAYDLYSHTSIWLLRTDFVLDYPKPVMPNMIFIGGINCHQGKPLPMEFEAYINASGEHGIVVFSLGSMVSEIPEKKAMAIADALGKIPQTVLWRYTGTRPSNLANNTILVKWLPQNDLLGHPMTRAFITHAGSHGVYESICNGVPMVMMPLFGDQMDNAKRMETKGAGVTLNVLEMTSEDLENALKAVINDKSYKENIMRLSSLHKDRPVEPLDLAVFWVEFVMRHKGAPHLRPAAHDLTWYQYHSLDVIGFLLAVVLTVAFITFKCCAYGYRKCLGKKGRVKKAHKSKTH

[6] = molecular target: T4, UDP-glucuronosyltransferase 2B4 (Homo sapiens, UniProt P06133); test: Drug metabolism assessed as human UGT2B4-mediated N-glucuronide-triclocarban formation expressed in baculovirus infected insect sf9 cells incubated for 5 mins prior to UDPGA addition measured after 5 to 30 mins by LC-UV analysis; method in brief: as §3
T4 sequence (P06133 whole entry): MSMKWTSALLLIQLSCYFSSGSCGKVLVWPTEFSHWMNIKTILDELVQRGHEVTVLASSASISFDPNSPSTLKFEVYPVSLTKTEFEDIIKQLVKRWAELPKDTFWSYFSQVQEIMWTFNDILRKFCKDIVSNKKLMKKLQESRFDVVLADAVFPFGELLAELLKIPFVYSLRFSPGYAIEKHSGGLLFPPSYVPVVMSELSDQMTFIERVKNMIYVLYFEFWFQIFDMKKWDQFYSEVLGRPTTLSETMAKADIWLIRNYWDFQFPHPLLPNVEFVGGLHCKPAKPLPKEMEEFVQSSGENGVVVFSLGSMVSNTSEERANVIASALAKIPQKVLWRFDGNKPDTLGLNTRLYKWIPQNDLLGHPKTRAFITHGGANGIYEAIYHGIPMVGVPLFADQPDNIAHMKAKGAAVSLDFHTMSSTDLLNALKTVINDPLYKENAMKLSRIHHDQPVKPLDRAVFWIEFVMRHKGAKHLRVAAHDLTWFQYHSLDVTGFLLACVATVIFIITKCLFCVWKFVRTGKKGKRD

Km at 0.5 h [1] | Vmax (Liver microsome) | SMILES | Drug metabolism [2] | Drug metabolism [3] | Drug metabolism [4] | Drug metabolism [5] | Drug metabolism [6]
3.29 µM | 9.42 nmol/min/mg | O=C(Nc1ccc(Cl)c(Cl)c1)Nc1ccc(Cl)cc1O | – | – | – | – | –
– | – | O=C(Nc1ccc(Cl)cc1)Nc1ccc(Cl)c(Cl)c1 [TRICLOCARBAN] | metabolite_not_detected | metabolite_not_detected | metabolite_not_detected | metabolite_not_detected | metabolite_not_detected

From ChEMBL document CHEMBL3525967, “In vitro glucuronidation of the antibacterial triclocarban and its oxidative metabolites” (Drug Metab Dispos, 2012)
